Results: ChEMBL document CHEMBL5252513, “Identification of a Benzoisoxazoloazepine Inhibitor (CPI-0610) of the Bromodomain and Extra-Terminal (BET) Family as a Candidate for Human Clinical Trials” (J Med Chem, 2016)

How the values were obtained:
[1] = biological target: Histone acetyltransferase KAT2B (Homo sapiens, UniProt Q92831); test: Displacement of biotinylated JQ1 from PCAF bromodomain (unknown origin) incubated for 20 mins by AlphaLISA assay
[2] = Unbound AUC in mouse at 30 mg/kg,po; type: ADME, organism-based; details: in vivo
[3] = AUC (0 to infinity) in mouse at 30 mg/kg,po; type: ADME, organism-based; parameters: dose 30 mg/kg, route po; details: in vivo
[4] = Tmax in rat at 5 mg/kg,po; type: ADME, organism-based; details: in vivo
[5] = Unbound AUC in rat at 5 mg/kg,po; type: ADME, organism-based; details: in vivo
[6] = Protein binding in dog plasma; type: ADME, cell-free, Canis lupus familiaris; details: read-out: PPB (converted)
[7] = Intrinsic clearance in mouse liver microsomes; type: ADME, Microsome; details: read-out: CLH
[8] = Intrinsic clearance in dog liver microsomes; type: ADME, Canis lupus familiaris, Microsome; details: read-out: CLH
[9] = Intrinsic clearance in rat liver microsomes; type: ADME, Microsome
[10] = Cmax in dog at 2.5 mg/kg,po; type: ADME, organism-based, Canis lupus familiaris; parameters: dose 2.5 mg/kg, route po; details: in vivo
[11] = Volume of distribution at steady state in dog at 0.5 mg/kg,iv; type: ADME, organism-based, Canis lupus familiaris; details: in vivo, read-out: Vdss
[12] = Initial unbound plasma concentration in human patient with progression lymphoma at 300 mg,po QD and measured after 24 hrs; type: ADME; details: in vivo
[13] = AUC (0 to 24 hrs) in human patient with progression lymphoma at 300 mg,po QD and measured after 24 hrs; type: ADME; parameters: time 24 hrs, dose 300 mg, route po; details: in vivo
Outline: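 Phase I trial in patients with hematologic malignancies, oral dosing once daily with escalating cohorts; values are from the 300 mg dose on day 14. AUC0-24 was taken as exposure over 24 h. Apparent clearance was calculated as Dose/AUC0-24.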

[14] = Half life in human patient with progression lymphoma at 300 mg,po QD consecutively for 14 days; type: ADME; details: in vivo, time 14 day
[15] = Total clearance in dog at 0.5 mg/kg,iv; type: ADME, organism-based, Canis lupus familiaris; details: in vivo
[16] = Cmax in mouse at 10 mg/kg,sc; type: ADME, organism-based; parameters: dose 10 mg/kg, route sc; details: in vivo
[17] = Unbound AUC in mouse at 10 mg/kg,sc; type: ADME, organism-based; details: in vivo
[18] = biological target: T1, Transcription intermediary factor 1-alpha (Homo sapiens, UniProt O15164); test: Binding affinity to TRIM24 bromodomain (unknown origin) incubated for 60 mins by TR-FRET assay
T1 sequence (O15164 whole entry): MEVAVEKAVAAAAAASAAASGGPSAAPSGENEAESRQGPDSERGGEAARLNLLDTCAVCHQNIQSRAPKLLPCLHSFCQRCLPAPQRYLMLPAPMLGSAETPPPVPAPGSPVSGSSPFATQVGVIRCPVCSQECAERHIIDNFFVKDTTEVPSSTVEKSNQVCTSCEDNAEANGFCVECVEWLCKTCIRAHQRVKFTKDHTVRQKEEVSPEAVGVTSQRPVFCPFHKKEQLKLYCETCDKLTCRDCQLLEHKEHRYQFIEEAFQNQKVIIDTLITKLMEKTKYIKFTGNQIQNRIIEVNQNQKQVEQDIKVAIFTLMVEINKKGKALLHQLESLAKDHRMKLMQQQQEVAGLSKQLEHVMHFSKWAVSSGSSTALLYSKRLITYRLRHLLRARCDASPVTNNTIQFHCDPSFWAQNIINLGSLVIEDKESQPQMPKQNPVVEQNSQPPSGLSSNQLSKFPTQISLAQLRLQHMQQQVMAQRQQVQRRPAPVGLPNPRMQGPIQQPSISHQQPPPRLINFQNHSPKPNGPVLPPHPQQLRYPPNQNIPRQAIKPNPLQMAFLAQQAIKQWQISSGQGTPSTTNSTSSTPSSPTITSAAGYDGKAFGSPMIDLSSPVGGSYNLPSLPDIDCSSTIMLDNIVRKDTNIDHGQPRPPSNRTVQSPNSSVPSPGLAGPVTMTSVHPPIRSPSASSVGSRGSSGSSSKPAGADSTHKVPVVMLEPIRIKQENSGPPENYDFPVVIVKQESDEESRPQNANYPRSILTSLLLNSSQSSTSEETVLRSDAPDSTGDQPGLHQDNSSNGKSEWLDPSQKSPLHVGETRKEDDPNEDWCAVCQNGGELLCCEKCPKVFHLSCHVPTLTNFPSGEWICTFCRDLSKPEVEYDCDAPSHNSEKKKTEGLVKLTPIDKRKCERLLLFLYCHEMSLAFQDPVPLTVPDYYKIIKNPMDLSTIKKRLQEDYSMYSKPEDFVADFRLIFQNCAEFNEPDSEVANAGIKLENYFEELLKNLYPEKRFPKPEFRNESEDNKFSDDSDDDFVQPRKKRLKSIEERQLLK

MV4-11 = test: Antitumor activity against human MV4-11 cells xenografted in BALB/c mouse assessed as tumor growth inhibition at 30 mg/kg,po BID for 28 days; type: functional; details: MV4-11, 672 h, time 28 day, read-out: TGI
Outline: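 Single-agent efficacy in MV-4-11 AML mouse xenograft. Tumor volume (mm3) and percent body-weight change were tracked over the treatment days.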

[19] = Toxicity against BALB/c mouse plasma xenografted with human MV4-11 cells assessed as body weight loss at 30 mg/kg,po BID for 28 days; type: organism-based; details: in vivo, 672 h, time 28 day
Outline: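 Body weight change (%) followed in MV-4-11 AML mouse xenograft during 28 days of oral single-agent dosing (30 mg/kg once or twice daily, 60 mg/kg once daily), vehicle PO BID as control.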

[20] = Toxicity against BALB/c mouse plasma xenografted with human MV4-11 cells assessed as body weight loss at 10 mg/kg,sc BID in presence of doxorubicin at 2 mg/kg,iv BIW for 28 days; type: organism-based; details: in vivo, 672 h, time 28 day
Outline: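 MV-4-11 acute myeloid leukemia mouse xenograft; BET inhibitor given subcutaneously 10 mg/kg twice daily, doxorubicin 2 mg/kg IV twice weekly, alone or combined, for 28 days; body weight change (%) tracked over treatment against vehicle.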

[21] = Toxicity in rat assessed as GI mucosal erosion at 2 to 20 mg/kg,po QD consecutive for 14 days followed by 2 weeks recovery period; type: organism-based; details: in vivo, 336 h, dose 2-20 mg/kg, time 14 day
Outline: (§1)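 Oral suspension given once daily for 14 consecutive days (rat 2, 6, 20 mg/kg; dog 2, 4, 6 mg/kg) in dose range-finding and GLP repeat-dose studies, GLP arms with an added 2-week recovery period; histopathology and clinical pathology findings recorded.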

[22] = Toxicity in rat assessed as degeneration of testicular seminiferous epithelium at 2 to 20 mg/kg,po QD consecutive for 14 days followed by 2 weeks recovery period; type: organism-based; details: in vivo, 336 h, dose 2-20 mg/kg, time 14 day; outline: as §1
[23] = Toxicity in dog assessed as hypocellularity of bone marrow with associated anemia and thrombocytopenia at 2 to 6 mg/kg,po QD consecutive for 14 days followed by 2 weeks recovery period; type: organism-based, Canis lupus familiaris; details: in vivo, 336 h, dose 2-6 mg/kg, time 14 day; outline: as §1
[24] = Toxicity in dog assessed as GI mucosal erosion at 2 to 6 mg/kg,po QD consecutive for 14 days followed by 2 weeks recovery period; type: organism-based, Canis lupus familiaris; details: in vivo, 336 h, dose 2-6 mg/kg, time 14 day; outline: as §1
[25] = Toxicity in dog assessed as degeneration of testicular seminiferous epithelium at 2 to 6 mg/kg,po QD consecutive for 14 days followed by 2 weeks recovery period; type: organism-based, Canis lupus familiaris; details: in vivo, 336 h, dose 2-6 mg/kg, time 14 day; outline: as §1
[26] = Toxicity in dog assessed as to mild to moderate hyperglycemia at 2 to 6 mg/kg,po QD consecutive for 14 days followed by 2 weeks recovery period; type: organism-based, Canis lupus familiaris; details: in vivo, 336 h, dose 2-6 mg/kg, time 14 day; outline: as §1

Histone acetyltransferase KAT2B, sequence (Q92831 whole entry): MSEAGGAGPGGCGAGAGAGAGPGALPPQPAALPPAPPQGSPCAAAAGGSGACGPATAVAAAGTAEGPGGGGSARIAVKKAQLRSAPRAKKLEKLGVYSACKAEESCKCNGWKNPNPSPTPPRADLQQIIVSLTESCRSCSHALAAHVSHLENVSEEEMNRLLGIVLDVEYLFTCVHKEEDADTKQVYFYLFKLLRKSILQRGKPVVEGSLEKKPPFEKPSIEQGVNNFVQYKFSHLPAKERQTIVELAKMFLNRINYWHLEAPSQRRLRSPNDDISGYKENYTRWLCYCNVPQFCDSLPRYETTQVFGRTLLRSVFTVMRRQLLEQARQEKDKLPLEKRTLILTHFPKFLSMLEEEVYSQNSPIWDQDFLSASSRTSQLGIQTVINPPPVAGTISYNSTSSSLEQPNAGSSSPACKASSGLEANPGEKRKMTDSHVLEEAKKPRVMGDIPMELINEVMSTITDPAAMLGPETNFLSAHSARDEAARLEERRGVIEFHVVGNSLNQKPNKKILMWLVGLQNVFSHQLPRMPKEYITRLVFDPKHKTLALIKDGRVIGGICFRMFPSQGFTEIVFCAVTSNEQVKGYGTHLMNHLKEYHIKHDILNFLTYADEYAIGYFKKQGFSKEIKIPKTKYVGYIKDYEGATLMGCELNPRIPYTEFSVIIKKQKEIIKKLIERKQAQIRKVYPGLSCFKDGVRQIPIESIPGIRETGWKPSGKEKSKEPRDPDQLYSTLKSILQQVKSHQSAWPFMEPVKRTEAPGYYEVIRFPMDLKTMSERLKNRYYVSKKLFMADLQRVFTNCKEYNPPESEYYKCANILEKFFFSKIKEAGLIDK

Q: Which results are given for `Cc1noc2c1-c1ccccc1C(c1ccc(Cl)cc1)=N[C@H]2CC(N)=O` [PELABRESIB]?
A: IC50 [1]: > 20 µM; fAUC [2]: 3 µM·h; AUC(0-inf) [3]: 101 µM·h; Tmax [4]: 1.2 h; fAUC [5]: 0.64 µM·h; fraction unbound [6]: 0.04; predicted hepatic clearance [7]: 30 mL/min/kg; predicted hepatic clearance [8]: 20 mL/min/kg; predicted hepatic clearance (CLH) [9]: 21 mL/min/kg; Cmax [10]: 2900 nM; Vd [11]: 1.2 L/kg; C0(unbound) [12]: 11 nM; AUC at 24 h [13]: 49 µM·h; half-life [14]: 23 h; clearance [15]: 1.83 mL/min/kg; Cmax [16]: 8400 nM; fAUC [17]: 1.5 µM·h; IC50 [18]: > 20 µM; inhibition in vivo at 30 mg/kg (MV4-11): 80%; Activity [19]: Non-Toxic; Activity [20]: Non-Toxic; Activity [21]: Toxic; Activity [22]: Toxic; Activity [23]: Toxic; Activity [24]: Toxic; Activity [25]: Toxic; Activity [26]: Toxic
